Published values gathered from unrelated publications.
Sample: plasma

| SMILES | system | setting | measurement | value |
| --- | --- | --- | --- | --- |
| Cn1cc(Nc2nc(N)nc(-c3cccc(-n4ccc5cc(C6CC6)cc(F)c5c4=O)c3CO)n2)cn1 | human | oral, 300 mg, single dose, fasted, healthy volunteers | AUC(0-t) | 11500 ng·h/mL |
| Cc1ccc(C(=O)Nc2ccc(CN3CCN(C)CC3)c(C(F)(F)F)c2)cc1C#Cc1cnc2[nH]ncc2c1 | human | oral, 40 mg, single dose, healthy volunteers | AUC(0-t) | 246 ng·h/mL |
| COc1ccc([C@@H](O)c2cc(-c3ncnc4cc(N5CCOCC5)ccc34)c(F)cc2Cl)nn1 | human | oral, 400 mg, single dose, patients | AUC(0-t) | 14100 ng·h/mL |
| CC(C)n1c(Nc2cccnc2)nc2cnc(Nc3ccc(N4CCN(C)CC4)cc3)nc21 | male human | oral, 100 mg | AUC(0-inf) | 853 ng·h/mL |
| CNC(=O)n1ccc2cc(Oc3ccnc(NC(=O)c4ccc(C5CCN(CCO)CC5)cc4)c3)c(OCCOC)cc21 | human | oral, 35 mg, single dose, fasted, healthy volunteers | AUC(0-inf) | 128 ng·h/mL |
| NC(=S)NN=Cc1ncccc1N | human | oral, 150 mg | AUC(0-inf) | 1030 ng·h/mL |
| Cl.[2H]C([2H])([2H])CC(=O)c1cnc(NC(=O)C2CC2)cc1Nc1cccc(-c2ncn(C([2H])([2H])[2H])n2)c1OC | human | oral, 10 mg, multiple doses, once daily, steady state | AUC | 796 ng·h/mL |
| CN1CC[C@@H](c2c(O)cc(O)c3c(=O)cc(-c4ccc(C(F)(F)F)cc4Cl)oc23)[C@@H]1CO | human | oral, 150 mg, patients | AUC(0-t) | 3760 ng·h/mL |
| CC[C@H](C)CCCCC(=O)N[C@@H](CCN)C(=O)N[C@H](C(=O)N[C@@H](CCN)C(=O)N[C@H]1CCNC(=O)[C@H]([C@@H](C)O)NC(=O)[C@H](CCN)NC(=O)[C@H](CCN)NC(=O)[C@H](CC(C)C)NC(=O)[C@@H](Cc2ccccc2)NC(=O)[C@H](CCN)NC1=O)[C@@H](C)O | human | intravenous, 0.75 mg/kg, single dose, infusion | AUC(0-t) | 19600 ng·h/mL |
